In PMC6279241 (Science signaling, 2018):
Substitutions are numbered along the chain they refer to. Numbered stars: 1 amine (or outer) side, 2 acyl side, 3 side chain; on linkers, the order of the positions; unused ones are H or OH. Bridge positions count the residues as written; N and C are the ends. Square brackets hold non-standard residues; d marks the D form. Peptide text beside a SMILES is read from it. * marks the point of attachment. Leu(3R-OH,Nα-propionyl) = CCC(=O)N[C@H](C(=O)*)[C@H](O)C(C)C; X1 = CC(C)[C@@H](O[*:3])[C@H](N[*:1])C(=O)[*:2]; NMeT = CN[C@H](C(=O)O)[C@@H](C)O; dPhLac = O=C(O)[C@H](O)Cc1ccccc1; NMeA = CN[C@@H](C)C(=O)O; NMeDha = C=C(NC)C(=O)O

How the values were obtained:
Gαq(Q209L) = target: T1, Gαq(Q209L) (Mus musculus, UniProt P21279, Q209L); test: SRE; type: cell-based; conditions: read-out: IC50, inhibition of transcriptional reporter driven by constitutively active Gαq; SRE(L) reporter
T1 sequence (P21279 1-359 Q209L): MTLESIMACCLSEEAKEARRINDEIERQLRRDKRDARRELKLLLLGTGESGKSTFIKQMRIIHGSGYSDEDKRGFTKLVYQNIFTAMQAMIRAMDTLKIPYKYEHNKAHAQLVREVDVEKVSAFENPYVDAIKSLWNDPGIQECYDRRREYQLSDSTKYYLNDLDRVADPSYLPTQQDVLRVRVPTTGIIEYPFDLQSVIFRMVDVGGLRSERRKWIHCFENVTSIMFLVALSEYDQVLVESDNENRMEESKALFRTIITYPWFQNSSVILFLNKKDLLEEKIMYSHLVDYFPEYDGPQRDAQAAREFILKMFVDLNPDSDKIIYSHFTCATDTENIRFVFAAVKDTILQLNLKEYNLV
Outline: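 Firefly luciferase signal from the Gα-driven transcriptional reporter was normalized to co-transfected Renilla luciferase from a constitutive promoter.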

92.1 cells [1] = test: Immunofluorescence staining of melanocytic markers in 92.1 cells; type: cell-based, human
Outline: (§1)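 Immunofluorescence for TYR, DCT and PMEL. An equal volume of 2× fixative (PBS, 4% paraformaldehyde, 0.4% glutaraldehyde) was added to cells in growth medium for 15 min at 37 °C. Cells were permeabilized with 0.1% Triton X-100 for 5 min, blocked with 2% fish gelatin, and labelled with Alexa Fluor secondaries. The proportion of marker-positive cells was compared with Fisher's exact test. Representative of 3 experiments.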

OCM-1A cells [2] = test: Flow cytometry of DNA content; type: cell-based, human; conditions: 3 days
Outline: (§2)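 Cells were treated with test compound for 3 days, then stained with propidium iodide for DNA content and run on a FACScan flow cytometer. The sub-G1 fraction gave apoptosis; S- and G2/M-phase fractions gave proliferation. Mean ± SEM of 4 experiments. t-tests were corrected with the Holm-Sidak method.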

Gαi/q(R54K) [3] = target: Gαi/q(R54K) (Homo sapiens, UniProt P63096, H188P/K180P/T187Y/V185I/V50I/V72L/Y69F); test: Nucleotide exchange; type: biochemical; conditions: in vitro
Sequence of Gαi/q(R54K) (Homo sapiens, UniProt P63096, H188P/K180P/T187Y/V185I/V50I/V72L/Y69F) (P63096 whole entry V50I/Y69F/V72L/K180P/V185I/T187Y/H188P): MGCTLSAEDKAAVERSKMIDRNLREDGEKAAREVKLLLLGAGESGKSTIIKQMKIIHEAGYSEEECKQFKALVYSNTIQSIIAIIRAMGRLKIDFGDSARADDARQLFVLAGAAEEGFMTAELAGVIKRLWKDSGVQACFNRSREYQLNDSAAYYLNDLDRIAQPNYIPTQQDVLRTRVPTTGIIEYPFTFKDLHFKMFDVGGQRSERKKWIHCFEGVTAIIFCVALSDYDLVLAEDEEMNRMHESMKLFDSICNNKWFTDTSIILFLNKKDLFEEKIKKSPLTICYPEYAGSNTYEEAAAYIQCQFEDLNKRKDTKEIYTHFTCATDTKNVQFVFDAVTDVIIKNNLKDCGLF

92.1 cells [4] = test: IP1 abundance; type: cell-based, human; conditions: 92.1, Gαq(Q209L)-driven
Outline: (§3)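 Homogeneous IP1 immunoassay (IP-One kit). Seeding was 10,000 Mel202, 20,000 92.1 or 20,000 OCM-1A cells per well. After overnight culture, cells got test compound or DMSO and were incubated until the next day. Stimulation buffer was added for 1 h, then IP1-d2 and anti-IP1 cryptate for 60 min at room temperature. IP1 was read from kit standard curves. Mean ± SEM of 4 experiments, each in triplicate.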

Gαi/q(Q204L) = Gαi/q(Q204L) (Homo sapiens, UniProt P63096, H188P/K180P/K54R/Q204L/T187Y/V185I/V50I/V72L/Y69F); test: GTP hydrolysis; type: biochemical; conditions: FR 25 μM
Sequence of Gαi/q(Q204L) (P63096 whole entry V50I/K54R/Y69F/V72L/K180P/V185I/T187Y/H188P/Q204L): as the sequence (P63096 whole entry V50I/Y69F/V72L/K180P/V185I/T187Y/H188P) above, with K54R, Q204L counted along it
Outline: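 His-tagged Gαi/q(Q204L) was expressed in E. coli; it is Gαi1 carrying eight Gαq-type substitutions. The protein (3 μM) was in 50 mM Tris-HCl pH 8.0, 5 mM MgCl2, 1 mM EDTA, 0.5 mM DTT. Reaction started with γ32P-GTP (100 nM final, 100 Ci/mmol); protein was in >10-fold excess. FR (25 μM final) or DMSO was added partway. Aliquots were quenched in 1N formic acid and resolved on PEI-cellulose TLC. Triplicate, ≥3 days, different protein preparations.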

Gα13(Q226L) = target: T2, Gα13(Q226L) (Homo sapiens, UniProt Q14344, Q226L); test: SRE; type: cell-based; conditions: SRE(L) reporter
T2 sequence (Q14344 1-377 Q226L): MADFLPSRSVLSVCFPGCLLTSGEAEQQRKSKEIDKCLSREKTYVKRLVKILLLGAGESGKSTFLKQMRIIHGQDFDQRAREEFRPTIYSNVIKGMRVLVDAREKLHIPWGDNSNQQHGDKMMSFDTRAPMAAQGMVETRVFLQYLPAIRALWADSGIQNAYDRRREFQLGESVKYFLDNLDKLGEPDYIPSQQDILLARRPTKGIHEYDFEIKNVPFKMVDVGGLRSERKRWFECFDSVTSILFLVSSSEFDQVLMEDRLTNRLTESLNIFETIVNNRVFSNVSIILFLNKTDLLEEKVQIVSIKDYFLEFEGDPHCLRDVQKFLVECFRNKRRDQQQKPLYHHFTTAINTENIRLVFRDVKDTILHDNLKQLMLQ
Outline: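 SRE(L) promoter-driven firefly luciferase transcriptional reporter activated by constitutively active Gα13. Firefly signal was normalized to co-transfected Renilla luciferase expressed from a constitutive promoter.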

Mel202 cells [5] = test: Immunofluorescence staining of melanocytic markers in Mel202 cells; type: cell-based, human
Outline: as §1

OCM-1A cells [6] = test: IP1 abundance; type: cell-based, human; conditions: BRAF(V600E)-driven
Outline: as §3

OCM-1A cells [7] = test: Cell viability/proliferation; type: cell-based, human; conditions: even at 10 μM
Outline: (§4)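 Water-soluble tetrazolium salt (WST-8) viability assay run per the maker's protocol. Cells were grown in RPMI 1640 with 10% FBS and antibiotics at 37 °C, 5% CO2. Fold-change in viability over time was followed at increasing test compound concentrations, and EC50 was taken from concentration-response data. Mean ± SEM of 4 experiments, each in triplicate.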

OCM-1A cells [8] = test: Morphology; type: cell-based, human; conditions: 3 days
Outline: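 Cells were treated with test compound for 3 days and imaged by phase contrast on an inverted microscope with a 10× objective. Representative fields are from one of 3 experiments.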

Mel202 cells [9] = test: Melanocytic pigmentation of Mel202 cells; type: cell-based, human; conditions: Mel202, 3 days, vs vehicle
Outline: (§5)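 Cells were treated with test compound for 3 days, then pelleted and examined macroscopically for pigmentation against vehicle (DMSO). Representative images are from one of 3 experiments, each in triplicate.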

Gαi/q(R54K) [10] = test: Attenuation of cannabinoid receptor-evoked inhibition of forskolin-induced cAMP; type: cell-based; conditions: Neuro2A
OCM-1A cells [11] = test: Quantitative RT-PCR of PRC2-regulated genes in OCM-1A cells; type: cell-based, human; conditions: qRT-PCR
92.1 cells [12] = test: Flow cytometry of DNA content; type: cell-based, human; conditions: 92.1, 3 days
Outline: as §2

wild type Gαq / Gβγ = target: T3, wild type Gαq / Gβγ (Mus musculus, UniProt P21279); test: Co-purification of endogenous Gβγ with affinity-tagged wild type Gαq; type: cell-based; conditions: FR 1 μM, 24 hours; n=3
T3 sequence (P21279 1-359): T1 sequence (P21279 1-359 Q209L) with L209Q
Outline: (§6)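 HEK293 cells were transfected with mouse Gαq, either wild type or Q209L. A FLAG-StrepII-StrepII tag flanked by Gly/Ser linkers was inserted between residues 124 and 125. After 24 h, cells got FR (1 μM) or DMSO for 24 h. They were lysed in 50 mM Tris pH 8.0, 100 mM NaCl, 5 mM EDTA, 1 mM MgCl2, 0.5% IGEPAL, ± 1 μM FR. StrepTactin then anti-FLAG purification at 4 °C. Immunoblot for FLAG and Gβ; 3 independent experiments.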

92.1 cells [13] = test: Cell viability/proliferation; type: cell-based, human; conditions: read-out: EC50, inhibition of proliferation (viability)
Outline: as §4

92.1 cells [14] = test: RNA-Seq gene expression in FR-treated 92.1 cells; type: cell-based, human; conditions: 92.1, 100 nM FR
Gα13(Q226L) / LARG-RGS = target: T4, Gα13(Q226L) / LARG-RGS (Homo sapiens, UniProt Q14344, Q226L); type: cell-based; conditions: split luciferase
T4 sequence (Q14344 1-377 Q226L): T2 sequence (Q14344 1-377 Q226L)
Outline: (§7)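 Split click beetle green luciferase in transiently transfected HEK293 cells. The N-terminal fragment sat in the helical-domain αB-αC loop of wild type or Q226L Gα13. The C-terminal fragment was fused to the N-terminus of Gβ1 (with untagged Gγ2 co-transfected) or of the LARG RGS domain. Cells were treated 18 h with test compound or DMSO, then reconstituted luciferase activity was read. Triplicate wells; 3 experiments on different days.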

Gαi/q = test: Attenuation of cannabinoid receptor-evoked inhibition of forskolin-induced cAMP; type: cell-based; conditions: read-out: IC50, attenuation of Gαi/q-mediated inhibition of forskolin-induced cAMP accumulation; Neuro2A, cannabinoid type 1 receptors, WIN 55,212-2
92.1 cells [15] = test: Melanocytic pigmentation of 92.1 cells; type: cell-based, human; conditions: 92.1, 3 days, vs vehicle
Outline: as §5

Mel202 cells [16] = test: IP1 abundance; type: cell-based, human; conditions: Mel202, Gαq(Q209L)-driven
Outline: as §3

Mel202 cells [17] = test: Cell viability/proliferation; type: cell-based, human; conditions: read-out: EC50, inhibition of proliferation (viability)
Outline: as §4

Mel202 cells [18] = test: Flow cytometry of DNA content; type: cell-based, human; conditions: Mel202, 3 days
Outline: as §2

wild type Gα13 / Gβ1γ2 = wild type Gα13 / Gβ1γ2 (Homo sapiens, UniProt Q14344); test: Split-luciferase complementation between Gβ1γ2 and wild type Gα13; type: cell-based
Sequence of wild type Gα13 / Gβ1γ2 (P59768 2-68): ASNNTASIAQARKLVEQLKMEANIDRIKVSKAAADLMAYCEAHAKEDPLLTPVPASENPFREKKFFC
Sequence of wild type Gα13 / Gβ1γ2 (P62873 whole entry, further chain): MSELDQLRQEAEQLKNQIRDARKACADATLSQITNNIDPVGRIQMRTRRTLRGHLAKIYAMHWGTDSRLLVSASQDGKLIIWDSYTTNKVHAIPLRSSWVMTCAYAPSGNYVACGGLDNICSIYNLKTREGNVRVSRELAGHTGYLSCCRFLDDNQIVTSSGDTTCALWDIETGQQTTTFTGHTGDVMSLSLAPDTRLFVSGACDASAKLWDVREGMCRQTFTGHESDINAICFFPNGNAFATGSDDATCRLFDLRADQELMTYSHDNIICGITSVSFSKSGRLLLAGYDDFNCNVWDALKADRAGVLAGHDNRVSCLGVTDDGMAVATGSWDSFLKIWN
Sequence of wild type Gα13 / Gβ1γ2 (Q14344 whole entry): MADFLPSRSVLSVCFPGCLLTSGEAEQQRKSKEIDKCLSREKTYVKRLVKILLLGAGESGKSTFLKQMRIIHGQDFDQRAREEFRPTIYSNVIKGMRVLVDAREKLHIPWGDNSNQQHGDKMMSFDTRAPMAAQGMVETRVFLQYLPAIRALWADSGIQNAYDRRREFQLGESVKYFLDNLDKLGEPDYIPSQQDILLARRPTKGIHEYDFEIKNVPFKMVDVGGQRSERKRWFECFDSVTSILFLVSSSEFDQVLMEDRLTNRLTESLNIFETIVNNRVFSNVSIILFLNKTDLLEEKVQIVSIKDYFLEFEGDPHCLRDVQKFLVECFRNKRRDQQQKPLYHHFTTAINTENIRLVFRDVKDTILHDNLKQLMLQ
Outline: as §7

Gαq(Q209L) / Gβγ = target: T5, Gαq(Q209L) / Gβγ (Mus musculus, UniProt P21279, Q209L); test: Co-purification of endogenous Gβγ with affinity-tagged constitutively active Gαq; type: cell-based; conditions: FR 1 μM, 24 hours; n=3
T5 sequence (P21279 1-359 Q209L): T1 sequence (P21279 1-359 Q209L)
Outline: as §6

Gα13(Q226L) / Gβ1γ2 = target: T6, Gα13(Q226L) / Gβ1γ2 (Homo sapiens, UniProt Q14344, Q226L); test: Split-luciferase complementation between Gβ1γ2 and constitutively active Gα13; type: cell-based
T6 sequence (Q14344 1-377 Q226L): T2 sequence (Q14344 1-377 Q226L)
Outline: as §7

C=C1C(=O)N[C@@H](C)C(=O)N(C)[C@@H](C)C(=O)N[C@@H]([C@H](OC(=O)[C@@H](NC(=O)CC)[C@H](O)C(C)C)C(C)C)C(=O)N(C)[C@@H]([C@@H](C)OC)C(=O)O[C@H](C(C)C)[C@H](NC(C)=O)C(=O)O[C@H](Cc2ccccc2)C(=O)N1C [FR, FR900359] (Ac-[X1][dPhLac][NMeDha]A[NMeA][X1](Leu(3R-OH,Nα-propionyl))[NMeT](Me); ester 1-C)
IC50 (Gαq(Q209L)): 1 nM | Increase in proportion of DCT-positive cells (92.1 cells [1]): 3.5 fold | Increase in proportion of PMEL-positive cells (92.1 cells [1]): 6.8 fold | Effect on cell cycle and apoptosis (OCM-1A cells [2]): no effect | Fold less potent toward Gαi/q(R54K) than Gαi/q (nucleotide exchange) (Gαi/q(R54K) [3]): > 10 fold | Reduction of IP1 abundance (92.1 cells [4]): > 50 fold | Correction of GTP hydrolysis defect of Gαi/q(Q204L) (Gαi/q(Q204L)): not corrected | Effect on transcriptional reporter driven by constitutively active Gα13 (Gα13(Q226L)): no effect | Increase in proportion of DCT-positive cells (Mel202 cells [5]): 1.6 fold | Increase in proportion of PMEL-positive cells (Mel202 cells [5]): 3.9 fold | Increase in proportion of TYR-positive cells (Mel202 cells [5]): 1.8 fold | Reduction of IP1 abundance (OCM-1A cells [6]): ~ 2 fold | Effect on proliferation (OCM-1A cells [7]): no effect | Morphological changes (OCM-1A cells [8]): no effect | Melanocytic pigmentation (Mel202 cells [9]): increased | Fold less potent toward Gαi/q(R54K) than Gαi/q (cAMP signaling in cells) (Gαi/q(R54K) [10]): ~ 30 fold | IC50 (Gαi/q(R54K) [10]; read-out: IC50, attenuation of Gαi/q(R54K)-mediated inhibition of forskolin-induced cAMP accumulation, cannabinoid type 1 receptors, WIN 55,212-2): ~800 nM | Expression of PRC2-regulated genes (OCM-1A cells [11]): unaffected | Apoptosis (increased fraction of sub-G1/G0 cells) (92.1 cells [12]): induced | Cell cycle inhibition (decreased fraction of S- or G2/M-phase cells) (92.1 cells [12]): induced | Increase of association between Gβγ and affinity-tagged wild type Gαq (co-purification) (wild type Gαq / Gβγ): 19 fold | EC50 (92.1 cells [13]): 2 nM | Decrease in expression of BBC3/PUMA (92.1 cells [14]): 3.5 fold | Decrease in expression of PMAIP1/NOXA (92.1 cells [14]): 2.5 fold | Decrease in expression of p21CIP1 (CDKN1A) (92.1 cells [14]): 3.0 fold | Effect on interaction between constitutively active Gα13 and RGS domain of LARG (Gα13(Q226L) / LARG-RGS): lack of effect | IC50 (Gαi/q): 25 nM | Melanocytic pigmentation (92.1 cells [15]): increased | Reduction of IP1 abundance (Mel202 cells [16]): > 50 fold | EC50 (Mel202 cells [17]): 6 nM | Apoptosis (increased fraction of sub-G1/G0 cells) (Mel202 cells [18]): induced | Cell cycle inhibition (decreased fraction of S- or G2/M-phase cells) (Mel202 cells [18]): induced | Effect on interaction between wild type Gα13 and Gβ1γ2 (wild type Gα13 / Gβ1γ2): lack of effect | Increase of association between Gβγ and affinity-tagged constitutively active Gαq (co-purification) (Gαq(Q209L) / Gβγ): 9 fold | Effect on interaction between constitutively active Gα13(Q226L) and Gβ1γ2 (Gα13(Q226L) / Gβ1γ2): lack of effect
